Tests used:
[1] = target: Serine/threonine-protein kinase 25 (Homo sapiens) (UniProt O00506); assay: Inhibition of STK25 at 1 uM in presence of 100 uM ATP by Select Screen kinase assay relative to untreated control
In short: (§1)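 Commercial SelectScreen profiling panel of 220 purified kinases. Each kinase was tested at a single inhibitor concentration of 1 μM, and activity was expressed as percent inhibition.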

[2] = target: T1, Serine/threonine-protein kinase TAO2 (Homo sapiens) (UniProt Q9UL54); assay: Inhibition of TAOK2 at 1 uM in presence of 10 uM ATP by Select Screen kinase assay relative to untreated control; in short: as §1
T1 sequence (whole entry): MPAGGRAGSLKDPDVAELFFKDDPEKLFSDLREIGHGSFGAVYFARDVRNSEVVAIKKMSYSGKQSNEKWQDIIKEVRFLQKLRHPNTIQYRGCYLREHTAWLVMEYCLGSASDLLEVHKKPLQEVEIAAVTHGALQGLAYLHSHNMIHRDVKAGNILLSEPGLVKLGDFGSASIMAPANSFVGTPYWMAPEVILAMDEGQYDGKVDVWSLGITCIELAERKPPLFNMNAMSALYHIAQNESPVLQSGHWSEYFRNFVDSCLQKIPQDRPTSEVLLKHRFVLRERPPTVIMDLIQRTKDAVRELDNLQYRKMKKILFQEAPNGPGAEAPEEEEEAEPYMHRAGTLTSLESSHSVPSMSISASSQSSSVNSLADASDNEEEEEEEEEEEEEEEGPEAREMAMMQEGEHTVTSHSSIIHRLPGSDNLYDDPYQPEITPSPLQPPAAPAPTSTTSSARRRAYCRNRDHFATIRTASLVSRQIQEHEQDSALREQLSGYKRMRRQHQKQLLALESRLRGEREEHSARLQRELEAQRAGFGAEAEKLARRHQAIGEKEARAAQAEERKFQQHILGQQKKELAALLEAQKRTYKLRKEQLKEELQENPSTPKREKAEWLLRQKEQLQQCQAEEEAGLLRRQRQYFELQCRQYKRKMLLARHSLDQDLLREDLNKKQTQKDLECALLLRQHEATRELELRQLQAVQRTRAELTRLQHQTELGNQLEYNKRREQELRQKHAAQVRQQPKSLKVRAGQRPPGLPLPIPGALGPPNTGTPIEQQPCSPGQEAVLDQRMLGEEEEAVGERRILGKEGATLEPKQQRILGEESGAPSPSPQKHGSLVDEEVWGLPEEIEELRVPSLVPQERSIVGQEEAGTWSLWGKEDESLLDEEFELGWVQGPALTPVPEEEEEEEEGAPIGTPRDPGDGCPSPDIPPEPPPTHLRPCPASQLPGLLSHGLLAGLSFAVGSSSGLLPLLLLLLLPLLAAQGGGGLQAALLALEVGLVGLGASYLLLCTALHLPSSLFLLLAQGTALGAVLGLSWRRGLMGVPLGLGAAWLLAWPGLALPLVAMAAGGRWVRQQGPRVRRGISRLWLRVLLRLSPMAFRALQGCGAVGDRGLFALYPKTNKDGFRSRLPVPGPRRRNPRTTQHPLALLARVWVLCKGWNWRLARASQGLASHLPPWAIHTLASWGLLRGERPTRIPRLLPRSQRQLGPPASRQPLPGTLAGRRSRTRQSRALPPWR

[3] = target: Ephrin type-A receptor 5 (Homo sapiens) (UniProt P54756); assay: Inhibition of EPHA5 at 1 uM in presence of 10 uM ATP by Select Screen kinase assay relative to untreated control
Ephrin type-A receptor 5 (Homo sapiens), sequence (P54756 whole entry): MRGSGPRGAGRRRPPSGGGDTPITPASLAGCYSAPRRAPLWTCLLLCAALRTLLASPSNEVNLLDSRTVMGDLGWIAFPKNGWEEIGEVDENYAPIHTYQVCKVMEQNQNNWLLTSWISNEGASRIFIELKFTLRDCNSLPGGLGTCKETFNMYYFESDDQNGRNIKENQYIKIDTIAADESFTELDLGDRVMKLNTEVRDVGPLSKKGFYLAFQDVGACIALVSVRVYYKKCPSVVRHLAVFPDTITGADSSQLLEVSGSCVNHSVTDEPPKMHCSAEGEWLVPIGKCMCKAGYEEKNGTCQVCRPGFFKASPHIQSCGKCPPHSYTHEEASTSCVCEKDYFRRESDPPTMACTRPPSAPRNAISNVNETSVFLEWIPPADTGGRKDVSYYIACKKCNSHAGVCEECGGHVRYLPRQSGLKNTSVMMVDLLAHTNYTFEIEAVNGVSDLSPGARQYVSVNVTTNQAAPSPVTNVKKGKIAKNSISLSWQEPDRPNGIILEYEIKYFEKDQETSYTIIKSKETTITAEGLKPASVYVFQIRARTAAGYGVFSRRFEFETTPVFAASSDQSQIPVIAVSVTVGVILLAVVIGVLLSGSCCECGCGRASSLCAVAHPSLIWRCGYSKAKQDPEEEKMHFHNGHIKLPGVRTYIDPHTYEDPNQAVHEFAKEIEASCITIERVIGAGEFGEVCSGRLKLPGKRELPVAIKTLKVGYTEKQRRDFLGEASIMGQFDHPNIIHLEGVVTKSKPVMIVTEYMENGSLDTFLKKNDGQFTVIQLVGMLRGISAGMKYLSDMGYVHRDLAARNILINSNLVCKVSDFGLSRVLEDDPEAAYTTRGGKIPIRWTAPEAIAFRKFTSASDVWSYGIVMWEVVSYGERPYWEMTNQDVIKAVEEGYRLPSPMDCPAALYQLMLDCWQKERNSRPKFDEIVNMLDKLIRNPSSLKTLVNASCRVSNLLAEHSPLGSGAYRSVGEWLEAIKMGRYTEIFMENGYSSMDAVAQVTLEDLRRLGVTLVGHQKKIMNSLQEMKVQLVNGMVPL
In short: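 Single-point screen at 1 μM against a panel of 220 purified kinases, run by Invitrogen staff as a SelectScreen profiling service. Read-out is percent inhibition of kinase activity.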

[4] = target: Vascular endothelial growth factor receptor 3 (Homo sapiens) (UniProt P35916); assay: Inhibition of FLT4 at 1 uM in presence of 10 uM ATP by Select Screen kinase assay relative to untreated control
Vascular endothelial growth factor receptor 3 (Homo sapiens), sequence (P35916 whole entry): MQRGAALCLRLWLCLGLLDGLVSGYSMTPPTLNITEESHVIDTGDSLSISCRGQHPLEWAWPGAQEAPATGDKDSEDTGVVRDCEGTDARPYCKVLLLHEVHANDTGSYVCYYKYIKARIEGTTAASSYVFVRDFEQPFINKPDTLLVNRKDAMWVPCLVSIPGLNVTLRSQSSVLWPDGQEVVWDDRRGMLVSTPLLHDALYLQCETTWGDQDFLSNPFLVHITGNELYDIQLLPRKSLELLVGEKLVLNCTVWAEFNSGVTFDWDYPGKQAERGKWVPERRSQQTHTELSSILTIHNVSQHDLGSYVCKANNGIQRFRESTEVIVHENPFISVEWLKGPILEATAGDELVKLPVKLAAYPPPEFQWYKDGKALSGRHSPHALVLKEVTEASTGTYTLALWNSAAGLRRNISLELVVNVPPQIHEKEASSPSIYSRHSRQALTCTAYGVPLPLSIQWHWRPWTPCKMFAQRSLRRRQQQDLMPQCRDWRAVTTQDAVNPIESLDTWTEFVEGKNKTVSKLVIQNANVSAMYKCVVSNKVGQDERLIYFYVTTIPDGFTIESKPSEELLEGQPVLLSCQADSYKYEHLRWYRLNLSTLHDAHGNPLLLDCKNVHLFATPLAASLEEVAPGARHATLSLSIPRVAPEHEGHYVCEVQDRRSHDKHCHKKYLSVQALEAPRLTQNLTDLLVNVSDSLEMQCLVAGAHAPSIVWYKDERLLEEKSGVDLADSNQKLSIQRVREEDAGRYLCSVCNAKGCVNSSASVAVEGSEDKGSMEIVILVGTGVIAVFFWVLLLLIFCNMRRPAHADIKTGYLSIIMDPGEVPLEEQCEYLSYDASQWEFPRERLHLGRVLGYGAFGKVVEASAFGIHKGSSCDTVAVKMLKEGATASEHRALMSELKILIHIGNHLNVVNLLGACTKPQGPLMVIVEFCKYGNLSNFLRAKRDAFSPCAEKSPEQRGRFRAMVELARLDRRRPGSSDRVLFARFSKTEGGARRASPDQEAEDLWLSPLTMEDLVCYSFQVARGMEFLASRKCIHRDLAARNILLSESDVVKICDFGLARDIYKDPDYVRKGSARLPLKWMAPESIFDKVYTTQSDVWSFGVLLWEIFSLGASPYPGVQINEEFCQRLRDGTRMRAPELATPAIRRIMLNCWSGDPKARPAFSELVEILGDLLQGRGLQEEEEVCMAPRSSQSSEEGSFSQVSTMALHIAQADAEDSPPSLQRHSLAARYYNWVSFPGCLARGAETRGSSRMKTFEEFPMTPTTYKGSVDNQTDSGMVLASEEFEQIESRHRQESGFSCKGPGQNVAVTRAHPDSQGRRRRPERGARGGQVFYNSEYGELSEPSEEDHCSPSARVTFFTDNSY
In short: (§2)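 Single-concentration profiling at 1 μM against a panel of 220 purified kinases, run as an outsourced SelectScreen kinase profiling service. Activity is expressed as percent inhibition.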

[5] = target: T2, Rhodopsin kinase GRK7 (Homo sapiens) (UniProt Q8WTQ7); assay: Inhibition of GRK7 at 1 uM in presence of 10 uM ATP by Select Screen kinase assay relative to untreated control; in short: as §2
T2 sequence (whole entry): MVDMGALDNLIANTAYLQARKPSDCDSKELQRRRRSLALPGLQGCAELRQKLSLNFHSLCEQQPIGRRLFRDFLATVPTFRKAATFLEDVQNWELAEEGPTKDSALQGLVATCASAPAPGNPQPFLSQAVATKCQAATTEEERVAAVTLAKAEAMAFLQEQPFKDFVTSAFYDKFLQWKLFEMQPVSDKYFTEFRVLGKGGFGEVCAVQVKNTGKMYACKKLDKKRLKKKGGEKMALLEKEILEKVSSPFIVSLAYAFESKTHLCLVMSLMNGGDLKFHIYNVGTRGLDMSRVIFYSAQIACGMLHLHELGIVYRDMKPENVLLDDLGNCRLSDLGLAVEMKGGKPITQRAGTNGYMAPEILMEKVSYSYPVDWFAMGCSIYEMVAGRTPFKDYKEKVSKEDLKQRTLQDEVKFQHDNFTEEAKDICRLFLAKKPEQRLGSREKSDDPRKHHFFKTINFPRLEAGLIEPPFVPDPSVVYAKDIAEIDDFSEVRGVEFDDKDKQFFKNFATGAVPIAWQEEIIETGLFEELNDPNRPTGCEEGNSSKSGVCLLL

[6] = target: T3, Interleukin-1 receptor-associated kinase 4 (Homo sapiens) (UniProt Q9NWZ3); assay: Inhibition of IRAK4 at 1 uM in presence of 10 uM ATP by Select Screen kinase assay relative to untreated control; in short: as §2
T3 sequence (whole entry): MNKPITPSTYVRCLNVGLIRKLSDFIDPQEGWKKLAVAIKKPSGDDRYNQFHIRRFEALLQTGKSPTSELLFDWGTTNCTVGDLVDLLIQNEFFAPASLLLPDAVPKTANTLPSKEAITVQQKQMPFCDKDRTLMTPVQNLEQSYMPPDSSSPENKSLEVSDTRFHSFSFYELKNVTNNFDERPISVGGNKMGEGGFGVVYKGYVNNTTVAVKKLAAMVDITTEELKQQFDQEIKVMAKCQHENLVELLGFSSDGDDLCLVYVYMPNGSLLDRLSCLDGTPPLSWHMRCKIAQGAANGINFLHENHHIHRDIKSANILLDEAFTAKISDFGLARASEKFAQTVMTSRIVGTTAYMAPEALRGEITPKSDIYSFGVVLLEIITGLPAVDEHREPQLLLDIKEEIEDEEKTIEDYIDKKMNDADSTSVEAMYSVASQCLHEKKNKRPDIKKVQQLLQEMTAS

[7] = target: Serine/threonine-protein kinase MARK2 (Homo sapiens) (UniProt Q7KZI7); assay: Inhibition of MARK2 at 1 uM in presence of 10 uM ATP by Select Screen kinase assay relative to untreated control; in short: as §2
Serine/threonine-protein kinase MARK2 (Homo sapiens), sequence (Q7KZI7 whole entry): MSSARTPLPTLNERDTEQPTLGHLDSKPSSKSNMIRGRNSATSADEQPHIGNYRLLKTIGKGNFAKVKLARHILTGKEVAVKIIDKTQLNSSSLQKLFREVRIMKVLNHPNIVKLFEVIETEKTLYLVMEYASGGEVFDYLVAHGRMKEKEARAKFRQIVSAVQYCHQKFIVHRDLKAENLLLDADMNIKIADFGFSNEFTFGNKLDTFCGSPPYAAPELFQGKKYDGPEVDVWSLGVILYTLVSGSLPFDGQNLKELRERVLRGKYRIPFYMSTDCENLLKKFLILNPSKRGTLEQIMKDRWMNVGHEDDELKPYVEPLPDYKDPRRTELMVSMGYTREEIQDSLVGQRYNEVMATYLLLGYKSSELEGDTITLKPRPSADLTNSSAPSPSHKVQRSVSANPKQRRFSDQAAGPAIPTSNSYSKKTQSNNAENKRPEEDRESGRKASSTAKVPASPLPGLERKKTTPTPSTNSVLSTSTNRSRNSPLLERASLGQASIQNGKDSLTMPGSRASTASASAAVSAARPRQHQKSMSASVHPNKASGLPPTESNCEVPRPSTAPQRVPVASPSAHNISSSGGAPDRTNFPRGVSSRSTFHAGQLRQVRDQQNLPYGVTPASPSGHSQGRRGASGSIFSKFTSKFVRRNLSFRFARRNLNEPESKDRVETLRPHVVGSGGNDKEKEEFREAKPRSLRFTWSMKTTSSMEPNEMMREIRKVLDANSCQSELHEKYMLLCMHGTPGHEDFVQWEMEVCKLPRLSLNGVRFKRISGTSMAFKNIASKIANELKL

[8] = target: Hepatocyte growth factor receptor (Homo sapiens) (UniProt P08581); assay: Inhibition of MET at 1 uM in presence of 10 uM ATP by Select Screen kinase assay relative to untreated control; in short: as §2
Hepatocyte growth factor receptor (Homo sapiens), sequence (P08581 whole entry): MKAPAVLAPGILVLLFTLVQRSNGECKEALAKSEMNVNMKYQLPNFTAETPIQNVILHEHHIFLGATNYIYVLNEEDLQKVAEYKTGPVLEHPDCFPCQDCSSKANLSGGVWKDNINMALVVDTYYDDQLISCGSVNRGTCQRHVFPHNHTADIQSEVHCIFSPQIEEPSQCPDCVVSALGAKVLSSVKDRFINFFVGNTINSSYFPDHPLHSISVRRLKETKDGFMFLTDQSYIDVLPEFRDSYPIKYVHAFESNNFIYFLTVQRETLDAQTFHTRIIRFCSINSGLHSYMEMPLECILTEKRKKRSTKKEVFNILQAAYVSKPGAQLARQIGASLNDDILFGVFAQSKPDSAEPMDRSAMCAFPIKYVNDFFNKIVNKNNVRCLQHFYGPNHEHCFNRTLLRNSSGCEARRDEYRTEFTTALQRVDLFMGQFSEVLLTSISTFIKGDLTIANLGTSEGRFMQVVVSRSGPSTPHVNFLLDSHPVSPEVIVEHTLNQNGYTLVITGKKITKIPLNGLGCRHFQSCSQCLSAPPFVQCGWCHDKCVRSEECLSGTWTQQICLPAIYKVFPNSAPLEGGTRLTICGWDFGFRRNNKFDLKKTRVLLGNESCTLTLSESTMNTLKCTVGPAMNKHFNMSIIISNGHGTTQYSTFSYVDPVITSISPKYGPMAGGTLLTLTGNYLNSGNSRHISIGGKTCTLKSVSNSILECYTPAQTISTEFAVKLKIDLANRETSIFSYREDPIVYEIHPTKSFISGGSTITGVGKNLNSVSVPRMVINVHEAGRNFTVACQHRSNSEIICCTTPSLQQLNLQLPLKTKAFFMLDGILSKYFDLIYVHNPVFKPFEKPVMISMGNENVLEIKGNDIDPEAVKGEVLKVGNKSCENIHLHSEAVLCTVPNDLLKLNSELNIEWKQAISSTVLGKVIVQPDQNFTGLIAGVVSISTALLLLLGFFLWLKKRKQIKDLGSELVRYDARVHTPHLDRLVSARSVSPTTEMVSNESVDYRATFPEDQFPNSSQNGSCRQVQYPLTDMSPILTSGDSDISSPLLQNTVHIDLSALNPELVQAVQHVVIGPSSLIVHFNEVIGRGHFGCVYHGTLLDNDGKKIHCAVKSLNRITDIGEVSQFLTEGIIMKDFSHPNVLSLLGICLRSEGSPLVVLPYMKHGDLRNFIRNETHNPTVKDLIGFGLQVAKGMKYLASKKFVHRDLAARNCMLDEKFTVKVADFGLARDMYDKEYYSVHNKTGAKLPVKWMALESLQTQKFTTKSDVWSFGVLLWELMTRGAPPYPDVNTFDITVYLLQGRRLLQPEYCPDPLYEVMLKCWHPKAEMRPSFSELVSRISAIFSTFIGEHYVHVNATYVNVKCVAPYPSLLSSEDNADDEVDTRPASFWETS

Serine/threonine-protein kinase 25 (Homo sapiens), sequence (O00506 whole entry, looked up): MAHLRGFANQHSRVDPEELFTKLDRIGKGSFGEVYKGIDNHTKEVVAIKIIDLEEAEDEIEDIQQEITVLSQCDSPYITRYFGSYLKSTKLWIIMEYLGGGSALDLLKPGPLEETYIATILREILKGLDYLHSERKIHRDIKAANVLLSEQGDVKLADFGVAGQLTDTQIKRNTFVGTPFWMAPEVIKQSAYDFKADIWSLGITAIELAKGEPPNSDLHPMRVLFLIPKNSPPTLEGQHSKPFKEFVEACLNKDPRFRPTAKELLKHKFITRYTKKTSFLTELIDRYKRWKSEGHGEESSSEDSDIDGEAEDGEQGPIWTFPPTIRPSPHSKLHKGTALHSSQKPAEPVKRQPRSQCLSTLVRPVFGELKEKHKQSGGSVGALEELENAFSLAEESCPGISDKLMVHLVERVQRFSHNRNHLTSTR

inhibition [1]	inhibition [2]	inhibition [3]	inhibition [4]	inhibition [5]	inhibition [6]	inhibition [7]	inhibition [8]	Structure (SMILES)
13%	82%	18%	70%	17%	49%	93%	11%	O=C(NCCCNc1nc(Nc2cccc(NC(=O)N3CCCC3)c2)ncc1I)c1cccs1
14%	2%	11%	45%	34%	9%	26%	8%	COc1ccccc1N1CCN(c2ncnc3[nH]nc(Br)c23)CC1

Structure (SMILES)	inhibition [1]	inhibition [2]	inhibition [3]	inhibition [4]	inhibition [5]	inhibition [6]	inhibition [7]	inhibition [8]
Cc1n[nH]c2ccc(-c3cncc(OC[C@@H](N)Cc4c[nH]c5ccccc45)c3)cc12	102%	35%	1%	1%	102%	53%	68%	12%
